{"source": "ChEMBL document CHEMBL1800018", "about": "“Discovery of a series of imidazo[4,5-b]pyridines with dual activity at angiotensin II type 1 receptor and peroxisome proliferator-activated receptor-γ” (J Med Chem, 2011)", "key": {"[1]": {"assay": "Cmax in SHR rat at 3 mg/kg, po", "format": "ADME, organism-based", "design": "dose 3 mg/kg, route oral", "conditions": "in vivo", "method_in_brief": "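SHR received a single oral dose of 1, 3 or 10 mg/kg. Systemic exposure was determined as plasma Cmax and AUC.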"}, "Rattus norvegicus [2]": {"test_system": "Rattus norvegicus", "assay": "Antidiabetic activity in ZDF rat assessed as blood glucose level at 3 mg/kg, po QD for 40 days (reference value: 771+/-60 mg/dL)", "format": "functional"}, "Rattus norvegicus [3]": {"test_system": "Rattus norvegicus", "assay": "Antidiabetic activity in ZDF rat assessed as adiponectin level at 0.1 mg/kg, po QD for 40 days (reference value: 11.9+/-1.5 ug/ml)", "format": "functional"}, "Rattus norvegicus [4]": {"test_system": "Rattus norvegicus", "assay": "Antihypertensive activity in po dosed SHR rat assessed as decrease in arterial blood pressure administered as single dose", "format": "functional, organism-based", "conditions": "Artery", "method_in_brief": "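SHR carried aortic radiotelemetry transmitters implanted under Telazol anesthesia and recovered for at least 1 week. Rats were randomized by 2 h baseline mean BP. Each received vehicle by oral gavage on Day 0 and a single drug dose (0.3–10 mg/kg) on Day 1, with BP followed 20 h each day. The change was taken as Day 1 minus Day 0, n = 8/group.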"}, "Rattus norvegicus [5]": {"test_system": "Rattus norvegicus", "assay": "Antidiabetic activity in ZDF rat assessed as adiponectin level at 100 mg/kg, po QD for 40 days (reference value: 11.9+/-1.5 ug/ml)", "format": "functional"}, "[6]": {"target": "T1, Type-1 angiotensin II receptor (Homo sapiens, UniProt P30556)", "T1 sequence (P30556 whole entry)": "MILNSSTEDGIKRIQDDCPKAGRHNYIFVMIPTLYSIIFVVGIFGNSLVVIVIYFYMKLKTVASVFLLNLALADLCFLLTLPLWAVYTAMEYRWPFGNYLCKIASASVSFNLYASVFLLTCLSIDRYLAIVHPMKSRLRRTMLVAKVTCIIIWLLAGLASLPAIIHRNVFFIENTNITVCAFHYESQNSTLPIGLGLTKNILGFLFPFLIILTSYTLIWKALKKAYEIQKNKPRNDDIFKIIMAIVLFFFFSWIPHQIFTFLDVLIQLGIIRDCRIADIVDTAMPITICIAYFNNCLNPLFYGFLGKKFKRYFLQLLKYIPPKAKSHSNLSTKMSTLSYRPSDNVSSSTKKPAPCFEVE", "assay": "Displacement of [125I]Tyr4-Sar1,Ile8-Angiotensin II from human Angiotensin 1 receptor after 60 mins by scintillation counting"}}, "note": "Activity calls are given as the source filed them. The rule behind the calls is not given here.", "data": [{"smiles": "CCc1nc2c(C)cc(CC(C)C)nc2n1[C@H]1CCc2cc(-c3ccccc3-c3nnn[nH]3)ccc21", "values": [{"measurement": "Cmax", "setting": "[1]", "result": 283, "unit": "ng/mL"}, {"measurement": "Activity", "setting": "Rattus norvegicus [2]", "result": 520, "unit": "mg/dL"}, {"measurement": "Activity", "setting": "Rattus norvegicus [3]", "result": 9.9, "unit": "µg/mL"}, {"measurement": "Activity", "setting": "Rattus norvegicus [4]", "result": "Active"}, {"measurement": "Activity", "setting": "Rattus norvegicus [5]", "result": 27.5, "unit": "µg/mL"}, {"measurement": "IC50", "setting": "[6]", "result": 1.6, "unit": "nM"}]}]}
